In ChEMBL document CHEMBL1148927, “A novel antimicrobial indolizinium alkaloid from Aniba panurensis” (J Nat Prod, 2004):
Activity calls are given as the source filed them. The calls are words filed in the database; no cut-off is given here.

Experiments:
Enterococcus faecium [1] = assay: […] activity against Enterococcus faecium 1438 at 100 ug/mL after 18 hrs by broth microdilution assay; format: functional, organism-based
How it was run: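 E. faecium 1438 clinical isolate grown at 37 °C with 100 rpm shaking in Todd Hewitt broth with 0.5% yeast extract and 2% NaCl to exponential phase. Culture adjusted to A600 0.3, then diluted 1:1000. Added to dried sample in wells, incubated 18 h, and growth read at A650 against medium-only cultures. Chloramphenicol 100 µg/mL was the inhibition control.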

Staphylococcus aureus [2] = assay: […] activity against Staphylococcus aureus 385 at 100 ug/mL after 24 hrs by broth microdilution assay
Enterococcus faecium [3] = assay: […] activity against Enterococcus faecium 1438 by broth microdilution assay; format: functional
Pichia kudriavzevii = assay: Antifungal activity against Candida krusei ATCC 6258 by broth microdilution assay; format: functional
How it was run: (§1)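 Broth microdilution in RPMI 1640 buffered with MOPS, following NCCLS guidelines; values reported as MIC90.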

Nakaseomyces glabratus = assay: Antifungal activity against Candida glabrata by broth microdilution assay; format: functional; how it was run: as §1
Candida parapsilosis = assay: Antifungal activity against Candida parapsilosis ATCC 22019 by broth microdilution assay; format: functional; settings: Lodderomyces parapsilosis; how it was run: as §1
Candida albicans = assay: Antifungal activity against Candida albicans 99-788 after 24 hrs by broth microdilution assay; format: functional
How it was run: (§2)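 Clinical isolates grown in YM broth at 37 °C with shaking at 100 rpm to exponential phase, adjusted to A600 = 0.3, then diluted 1:150 (C. albicans) or 1:128 (C. neoformans). Samples dried in wells, culture added, and tested top dose 250 µg/mL plus five 2-fold dilutions. Incubation 24 h (C. albicans) or 72 h (C. neoformans). A650 read; MIC50 = concentration lowering A650 ≥50% vs medium-only cultures.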

Staphylococcus aureus [4] = assay: […] activity against Staphylococcus aureus 385 after 24 hrs by broth microdilution assay
Cryptococcus neoformans [5] = assay: Antifungal activity against Cryptococcus neoformans 96-1034 by broth microdilution assay; format: functional; how it was run: as §1
[6] = Toxicity in sheep red blood cells assessed as hemolysis after 2 hrs; format: cell-based, Ovis aries; settings: erythrocyte
How it was run: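 Sheep red blood cells at 4% final in 0.2 mL, with samples serially diluted in phosphate-buffered saline; highest dose contained 5% DMSO. Incubated 2 h at 37 °C, then 0.1 mL taken to measure hemolysis.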

Clavispora lusitaniae = assay: Antifungal activity against Candida lusitaniae by broth microdilution assay; format: functional; how it was run: as §1
Cryptococcus neoformans [7] = assay: Antifungal activity against Cryptococcus neoformans 96-1034 after 72 hrs by broth microdilution assay; format: functional; how it was run: as §2
[8] = Lipophilicity, log K in octanol water; format: physicochemical

For O=C(N[C@H](CO)[C@H](O)c1ccc([N+](=O)[O-])cc1)C(Cl)Cl, the Activity (Enterococcus faecium [1]) was “Active”.
For O=C(O)c1cn(C2CC2)c2cc(N3CCNCC3)c(F)cc2c1=O, the Activity (Staphylococcus aureus [2]) was “Active”.
With CCCCCCCC/C=C\c1c(C)c(/C=C\CCCCCCCC)c2[n+](c1C)CCC2.O=C([O-])C(F)(F)F [ANIBAMINE] the MIC50 (Enterococcus faecium [3]) was 0.25 µg/mL, the MIC90 (Pichia kudriavzevii) was 0.5 µg/mL and the MIC90 (Nakaseomyces glabratus) was 2 µg/mL. It also gave an MIC90 (Candida parapsilosis) of 0.5 µg/mL, an MIC50 (Candida albicans) of 0.25 µg/mL and an MIC90 (Candida albicans) of 0.5 µg/mL. The MIC50 (Staphylococcus aureus [4]) was > 25 µg/mL, the MIC90 (Cryptococcus neoformans [5]) was 0.25 µg/mL and the Activity [6] was “Toxic”. The MIC90 (Clavispora lusitaniae) was 1 µg/mL, the MIC50 (Cryptococcus neoformans [7]) was 0.25 µg/mL and the “log K” value [8] was 9.1.
